In ChEMBL document CHEMBL1142247, “Structure-based design of novel groups for use in the P1 position of thrombin inhibitor scaffolds. Part 2: N-acetamidoimidazoles” (Bioorg Med Chem Lett, 2008):
The source made the active and inactive calls. The rule behind the calls is not given here.

Key:
[1] = Inhibition of trypsin
Plasma = assay: Anticoagulant potency in human plasma assessed as concentration required to double activated partial thromboplastin time; type: functional, cell-free
Prothrombin = Prothrombin (Homo sapiens, UniProt P00734); assay: Inhibition of thrombin
[2] = Selectivity for thrombin over trypsin
Canis familiaris = assay: (§1) Half life in dog at 5 mg/kg, po; type: ADME, organism-based, Canis lupus familiaris; set-up: dose 5 mg/kg, route oral; conditions: in vivo
[3] = Cmax in dog at 0.5 mg/kg, po; type: ADME, organism-based, Canis lupus familiaris; set-up: dose 0.5 mg/kg, route oral; conditions: in vivo
[4] = Half life in dog at 0.5 mg/kg, po; type: ADME, organism-based, Canis lupus familiaris; set-up: dose 0.5 mg/kg, route oral; conditions: in vivo
[5] = Half life in dog at 1 mg/kg, po; type: ADME, organism-based, Canis lupus familiaris; set-up: dose 1 mg/kg, route oral; conditions: in vivo
[6] = Cmax in dog at 5 mg/kg, po; type: ADME, organism-based, Canis lupus familiaris; set-up: dose 5 mg/kg, route oral; conditions: in vivo
[7] = as §1; type: ADME, organism-based, Canis lupus familiaris; set-up: dose 5 mg/kg, route oral; conditions: in vivo
[8] = Half life in rhesus monkey at 5 mg/kg, po; type: ADME, organism-based, Macaca mulatta; set-up: dose 5 mg/kg, route oral; conditions: in vivo
[9] = Cmax in rhesus monkey at 5 mg/kg, po; type: ADME, organism-based, Macaca mulatta; set-up: dose 5 mg/kg, route oral; conditions: in vivo
Rattus norvegicus = assay: Antithrombotic activity against ferric chloride induced thrombosis in rat at 10 ug/kg/min, iv; type: functional, organism-based
Summary of the method: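 Ferric chloride-induced thrombosis in rats, with compound given by intravenous infusion at 10 µg/kg/min. Read-out is the number of animals with vessel occlusion out of 6.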

Row | Structure (SMILES) | Ki [1] [µM] | Activity (Plasma) [µM] | Ki (Prothrombin) [µM] | Selectivity ratio [2] | further results
1 | CCC(C)(C)NC(=O)Cn1cnc(C)c1Cn1c(C)ccc(NS(=O)(=O)Cc2ccccc2)c1=O | 34 | 0.56 | 0.00019 | 180000 | –
2 | Cc1ncn(CC(=O)NCC(F)(F)F)c1Cn1c(C)ccc(NS(=O)(=O)Cc2ccccc2)c1=O | 49 | 0.53 | 0.00083 | 59000 | –
3 | Cc1ncn(CC(=O)NC2CC2)c1Cn1c(C)ccc(NS(=O)(=O)Cc2ccccc2)c1=O | 185 | 0.68 | 0.0018 | 103000 | –
4 | Cc1nc[nH]c1CNC(=O)Cn1c(C)ccc(NS(=O)(=O)Cc2ccccc2)c1=O | 43 | 1.1 | – | – | –
5 | CCNC(=O)Cn1cnc(C)c1Cn1c(C)ccc(NS(=O)(=O)Cc2ccccc2)c1=O | 137 | 0.7 | 0.002 | 70000 | –
6 | Cc1nc(N)ccc1CNC(=O)Cn1c(C)ccc(NS(=O)(=O)Cc2ccccc2)c1=O [L-374087] | 3.2 | 0.21 | – | 6400 | t1/2 (Canis familiaris): 2.5 h; Cmax [3]: 2000 nM; half-life [4]: 3.8 h; half-life [5]: 2.5 h
7 | Cc1ncn(CC(=O)NC2CCCNC2)c1CNC(=O)Cn1c(C)cnc(NCCc2ccccc2)c1=O (stereo unspecified) | 18 | 0.7 | 0.0012 | – | Cmax [6]: 1460 nM; half-life [7]: 1.6 h; half-life [8]: 1.1 h; Cmax [9]: 360 nM
8 | Cc1ncn(CC(=O)NC2CC(N)C2)c1Cn1c(C)ccc(NS(=O)(=O)Cc2ccccc2)c1=O (stereo unspecified) | 122 | 0.65 | 0.003 | 41000 | –
9 | Cc1ncn(CC(=O)NCCN)c1Cn1c(C)ccc(NS(=O)(=O)Cc2ccccc2)c1=O | 85 | 0.39 | 0.0009 | 94000 | Activity (Rattus norvegicus): inactive
10 | Cc1ncn(CC(=O)NCC2CC2)c1Cn1c(C)ccc(NS(=O)(=O)Cc2ccccc2)c1=O | 57 | – | 0.0011 | 52000 | –
11 | Cc1ncn(CC(=O)OC(C)(C)C)c1Cn1c(C)ccc(NS(=O)(=O)Cc2ccccc2)c1=O | 50 | – | 0.00048 | 104000 | –
12 | Cc1ncn(CC(=O)NN2CC(O)C2)c1Cn1c(C)ccc(NS(=O)(=O)Cc2ccccc2)c1=O | 167 | 0.66 | 0.0028 | 48000 | –
13 | Cc1ncn(CC(=O)NC2CCCNC2)c1Cn1c(C)ccc(NS(=O)(=O)Cc2ccccc2)c1=O (stereo unspecified) | 110 | 0.35 | 0.00031 | 355000 | Activity (Rattus norvegicus): inactive
14 | Cc1ncn(CC(=O)NN2CCCCC2)c1Cn1c(C)ccc(NS(=O)(=O)Cc2ccccc2)c1=O | 56 | 0.37 | 0.00065 | 86000 | Activity (Rattus norvegicus): inactive
15 | Cc1ncn(CC(=O)NCC(C)(C)N)c1Cn1c(C)ccc(NS(=O)(=O)Cc2ccccc2)c1=O | 80 | 0.26 | 0.00068 | 118000 | –
16 | Cc1ncn(CC(=O)NC(C)(C)C)c1Cn1c(C)ccc(NS(=O)(=O)Cc2ccccc2)c1=O | 68 | 0.52 | 0.00036 | 190000 | –
17 | Cc1ncn(CC(=O)NCCO)c1Cn1c(C)ccc(NS(=O)(=O)Cc2ccccc2)c1=O | 115 | 0.85 | 0.0024 | 48000 | –
18 | Cc1ncn(CC(=O)NC(C)(C)CN)c1Cn1c(C)ccc(NS(=O)(=O)Cc2ccccc2)c1=O | 70 | 0.32 | 0.0003 | 233000 | –
19 | Cc1ncn(CC(=O)NN2CCOCC2)c1Cn1c(C)ccc(NS(=O)(=O)Cc2ccccc2)c1=O | 101 | 0.51 | 0.0019 | 53000 | –
